Data on 25 molecules can be found in ChEMBL document CHEMBL4613227, “Synthesis and evaluation of the HIF-1α inhibitory activity of 3(5)-substituted-4-(quinolin-4-yl)- and 4-(2-phenylpyridin-4-yl)pyrazoles as inhibitors of ALK5” (Bioorg Med Chem Lett, 2020).

Activity calls are given as the source filed them. The rule behind the calls is not given here. Where a SMILES comes first, the peptide text is derived from it. The star is where a group is joined. Cbz = O=C(OCc1ccccc1)*

Assay [1] addresses T1, Mitogen-activated protein kinase 14 (Homo sapiens, UniProt Q16539). In words: Inhibition of recombinant human p38alpha expressed in Escherichia coli assessed as residual activity at 10 uM (reference value: 100 +/- 0.1%). In outline:
(§1)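 Single-point kinase screen at 10 μM, in duplicate; ALK5 as human GST-fusion from baculovirus/Sf9, p38α as untagged human protein from E. coli; residual activity relative to DMSO vehicle, mean ± SD of two independent experiments.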

Assay [2] deals with T2, TGF-beta receptor type-1 (Homo sapiens) (UniProt P36897).
T2 sequence (whole entry): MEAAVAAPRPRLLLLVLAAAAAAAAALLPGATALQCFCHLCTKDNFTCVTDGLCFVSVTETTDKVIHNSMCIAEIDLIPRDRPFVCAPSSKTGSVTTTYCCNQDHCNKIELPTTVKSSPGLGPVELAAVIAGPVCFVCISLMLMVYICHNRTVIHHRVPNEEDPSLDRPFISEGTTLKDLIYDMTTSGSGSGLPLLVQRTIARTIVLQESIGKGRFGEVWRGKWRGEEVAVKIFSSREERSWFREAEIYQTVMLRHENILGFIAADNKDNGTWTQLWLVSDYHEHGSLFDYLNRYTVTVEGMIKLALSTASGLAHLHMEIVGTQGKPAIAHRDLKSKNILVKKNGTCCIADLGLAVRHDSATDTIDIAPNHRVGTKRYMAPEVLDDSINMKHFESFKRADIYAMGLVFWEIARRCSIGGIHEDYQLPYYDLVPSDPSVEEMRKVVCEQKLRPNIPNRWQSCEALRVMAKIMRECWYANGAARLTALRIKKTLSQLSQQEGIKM
The assay is described as follows: Inhibition of recombinant GST-tagged human ALK5 expressed in baculovirus infected Sf9 insect cells assessed as residual activity at 10 uM. The gist of the method:
as §1

Assay [3] addresses T1, Mitogen-activated protein kinase 14. In words: Inhibition of recombinant human p38alpha expressed in Escherichia coli. The gist of the method:
(§2)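 IC50 determination against ALK5 (human GST-fusion, Sf9 baculovirus) and p38α (untagged human, E. coli); values averaged from three independent experiments run in triplicate.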

The target in assay [4] is T3, TGF-beta receptor type-1 (Homo sapiens, UniProt P36897).
T3 sequence (P36897 whole entry): T2 sequence (whole entry)
In words: Inhibition of recombinant GST-tagged human ALK5 expressed in baculovirus infected Sf9 insect cells. The gist of the method:
as §2

For assay [5], the system named is HCT-116. In words: Inhibition of TNFalpha-induced HIF1alpha expression in human HCT116 cells at 50 uM by Western blot analysis. The format is functional, cell-based. In outline: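 HCT116 exposed to TNF 10 ng/mL for 24 h with graded concentrations; total protein blotted for HIF-1α, Topo-I reprobe as loading control.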
The test system of assay [6] is HCT-116. The assay is described as follows: Induction of apoptosis in human HCT116 cells assessed as viable cells at 50 uM after 12 hrs by Annexin-V/PI-staining based flow cytometric analysis (reference value: 95.3%). In kind it is functional. Conditions: HCT-116, 12 h, read-out: Activity. On the technique in general: In flow cytometry, cells or beads pass a laser one at a time.

For assay [7], the system named is HCT-116. The assay is described as follows: Induction of apoptosis in human HCT116 cells assessed as necrotic cells at 50 uM after 12 hrs by Annexin-V/PI-staining based flow cytometric analysis (reference value: 3.5%). The format is functional.
Assay [8] has as its system HCT-116. In words: Induction of apoptosis in human HCT116 cells assessed as viable cells at 50 uM preincubated for 12 hrs followed by TNF stimulation and measured after 24 hrs by Annexin-V/PI-staining based flow cytometric analysis (reference value: 92.4%). The format is functional. The conditions noted are these: read-out: Activity.
In assay [9] the test system is HCT-116. The assay is described as follows: Induction of apoptosis in human HCT116 cells assessed as early apoptotic cells at 50 uM preincubated for 12 hrs followed by TNF stimulation and measured after 24 hrs by Annexin-V/PI-staining based flow cytometric analysis (reference value: 2.8%). The format is functional.
In assay [10] the test system is HCT-116. In words: Induction of apoptosis in human HCT116 cells assessed as late apoptotic cells at 50 uM preincubated for 12 hrs followed by TNF stimulation and measured after 24 hrs by Annexin-V/PI-staining based flow cytometric analysis (reference value: 1.4%). The format is functional.
Assay [11] relates to HCT-116. In words: Induction of apoptosis in human HCT116 cells assessed as necrotic cells at 50 uM preincubated for 12 hrs followed by TNF stimulation and measured after 24 hrs by Annexin-V/PI-staining based flow cytometric analysis (reference value: 3.6%). The format is functional.
The subject of assay [12] is HCT-116. The assay is described as follows: […] of HIF1alpha expression in human HCT116 cells at 10 uM after 30 mins in presence of 1% O2 by Western blot analysis. The format is functional, cell-based. For orientation: In western blotting, separated proteins are transferred to a membrane and probed.

T1 sequence (Q16539 whole entry, the tested form may be a part): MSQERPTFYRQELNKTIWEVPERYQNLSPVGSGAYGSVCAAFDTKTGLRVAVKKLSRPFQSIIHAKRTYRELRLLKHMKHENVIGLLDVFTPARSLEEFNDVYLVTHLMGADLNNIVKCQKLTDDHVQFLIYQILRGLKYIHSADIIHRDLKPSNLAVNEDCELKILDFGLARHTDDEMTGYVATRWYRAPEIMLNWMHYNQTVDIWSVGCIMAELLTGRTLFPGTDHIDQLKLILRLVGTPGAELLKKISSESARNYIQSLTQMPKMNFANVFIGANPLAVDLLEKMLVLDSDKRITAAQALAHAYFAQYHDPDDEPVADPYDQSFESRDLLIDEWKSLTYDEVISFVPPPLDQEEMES

For the molecule `Cc1cccc(-c2nn(CC(=O)Nc3cccc(F)c3)cc2-c2ccnc3ccccc23)n1`, the Activity was 4% in [1] and 0% in assay [2].

Turning to `Cc1cccc(-c2nn(CC(=O)Nc3ccccc3F)cc2-c2ccnc(-c3ccccc3)c2)n1`, the Activity in assay [1] and in [2] was 20% in each case.

For `Cc1cccc(-c2nn(CC(=S)Nc3ccccc3)cc2-c2ccnc3ccccc23)n1`, the Activity in [1] and in assay [2] was 3% each time. Also, the IC50 in assay [3] was determined as 74 nM; in assay [4], 57 nM.

Take `Cc1cccc(-c2nn(CC(=S)Nc3cccc(F)c3)cc2-c2ccnc(-c3ccccc3)c2)n1`: the values for the Activity in [1] and in assay [2] were 9% and 6%, respectively. In addition, the results for the IC50 in assay [3] and in assay [4] were 761 nM and 1560 nM, respectively.

As for `Cc1cccc(-c2c(-c3ccnc(-c4ccccc4)c3)cnn2CC(=O)Nc2ccccc2F)n1`, the Activity in assay [1] came out at 96%; in [2], 102%.

Consider `Cc1cccc(-c2c(-c3ccnc4ccccc34)cnn2CC(=O)Nc2ccccc2)n1`, for which the Activity in assay [1] came to 24%; in assay [2], 71%.

For `Cc1cccc(-c2nn(CC(=O)Nc3ccccc3F)cc2-c2ccnc3ccccc23)n1`, the Activity in [1] was determined as 6%; in [2], 0%.

As for `Cc1cccc(-c2nn(CC(=S)Nc3ccccc3)cc2-c2ccnc(-c3ccccc3)c2)n1`, the Activity worked out at 10% in assay [1] and 11% in [2]. Moreover, the values for the IC50 in assay [3] and in [4] were 536 nM and 1690 nM, respectively.

Consider `Cc1cccc(-c2nn(CC(=O)Nc3cccc(C#N)c3)cc2-c2ccnc(-c3ccccc3)c2)n1`, for which the Activity in assay [1] came out at 24%; in assay [2], 18%.

Regarding `Cc1cccc(-c2c(-c3ccnc(-c4ccccc4)c3)cnn2CC(=O)Nc2ccccc2)n1`, the Activity in assay [1] is 66%; in assay [2], 100%.

As to `Cc1cccc(-c2nn(CC(=S)Nc3cccc(C#N)c3)cc2-c2ccnc(-c3ccccc3)c2)n1`, the Activity in assay [1] stood at 15%; in assay [2], 12%. Besides, the figures for the IC50 in assay [3] and in assay [4] were 1150 nM and 2200 nM, respectively.

For `Cc1cccc(-c2nn(CC(=O)Nc3ccccc3)cc2-c2ccnc3ccccc23)n1`, the Activity in assay [1] turned out to be 10%; in [2], 2%.

`Cc1cccc(-c2nn(CC(=S)Nc3ccccc3F)cc2-c2ccnc3ccccc23)n1`: the Activity in assay [1] is 4%; in assay [2], 2%. Further, the results for the IC50 in [3] and in assay [4] were 68 nM and 53 nM, respectively.

Take `Cc1cccc(-c2c(-c3ccnc4ccccc34)cnn2CC(=O)Nc2ccccc2F)n1`: the Activity in assay [1] was determined as 50%; in assay [2], 79%.

As for `Cc1cccc(-c2c(-c3ccnc(-c4ccccc4)c3)cnn2CC(=O)Nc2cccc(C#N)c2)n1`, the Activity in [1] amounted to 135%; in assay [2] it was 105%.

In the case of `Cc1cccc(-c2nn(CC(=O)Nc3cccc(C#N)c3)cc2-c2ccnc3ccccc23)n1`, the Activity in assay [1] amounted to 6%; in [2], 1%.

In the case of `Cc1cccc(-c2c(-c3ccnc(-c4ccccc4)c3)cnn2CC(=O)Nc2cccc(F)c2)n1`, the Activity stood at 81% in [1] and 93% in assay [2].

On to `Cc1cccc(-c2c(-c3ccnc4ccccc34)cnn2CC(=O)Nc2cccc(C#N)c2)n1`, for which the Activity in [1] came out at 51%; in assay [2] it was 17%.

On to `Cc1cccc(-c2c(-c3ccnc4ccccc34)cnn2CC(=O)Nc2cccc(F)c2)n1`, for which the Activity stood at 31% in assay [1] and 39% in assay [2].

As to `Cc1cccc(-c2nn(CC(=S)Nc3cccc(F)c3)cc2-c2ccnc3ccccc23)n1`, the figures for the Activity in assay [1] and in assay [2] were 3% and 2%, respectively. Also, the IC50 in assay [3] turned out to be 63 nM; in assay [4] it was 43 nM.

On to `Cc1cccc(-c2nn3c(c2-c2ccnc4ccc(C(N)=O)cc24)CCC3)n1` [GALUNISERTIB], for which the Activity in [1] came out at 4%; in assay [7], 8.5%; in [9], 3.7%; in assay [10], 2.8%; in [11] it was 5.7%. Besides, the inhibition result in assay [5] is “Active”. The viability at 50 µM is 85.2% in assay [6] and 87.7% in [8].

For `CC(C)C[C@@H](C=O)NC(=O)[C@H](CC(C)C)NC(=O)[C@H](CC(C)C)NC(=O)OCc1ccccc1` (Cbz-Leu-Leu-Leu-aldehyde), the result in assay [12] was Active.

For `Cc1cccc(-c2nn(CC(=O)Nc3ccccc3)cc2-c2ccnc(-c3ccccc3)c2)n1`, the results for the Activity in assay [1] and in [2] were 11% and 12%, respectively.

As to `Cc1cccc(-c2nn(CC(=O)Nc3cccc(F)c3)cc2-c2ccnc(-c3ccccc3)c2)n1`, the Activity in [1] turned out to be 14%; in [2], 3%.

Take `Cc1cccc(-c2nn(CC(=S)Nc3ccccc3F)cc2-c2ccnc(-c3ccccc3)c2)n1`: the Activity in assay [1] is 4%; in assay [2], 11%. Also, the IC50 in [3] stood at 487 nM; in [4], 2050 nM.

A word on the IC50: it is the concentration needed to halve the response being measured.
